Experimental data as given in ChEMBL document CHEMBL3877241 (J Med Chem, 2016).
pIC50: −log10 of the molar value. Active and inactive are the calls of the source. No cut-off for these calls is given here.

Experiments:
[1] = target: Histone deacetylase 4 (Homo sapiens) (UniProt P56524); assay: Inhibition of human recombinant N-terminal GST-tagged C-terminal His-tagged HDAC4 (627 to 1084 residues) expressed in insect cells at 10 uM preincubated with enzyme followed by acetyl-Lys(trifluoroacetyl)-AMC substrate addition measured after 2 hrs by fluorescence assay relative to control
Outline: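 HDAC enzyme in 50 mM Tris-HCl pH 8.0, 137 mM NaCl, 2.7 mM KCl, 1 mM MgCl2 was pre-incubated with compound dosed from DMSO. The reaction was started with the class IIa substrate acetyl-Lys(trifluoroacetyl)-AMC and run 2 h at 30 °C. Developer with trichostatin A stopped it, and fluorescence (Ex/Em 360/460 nm) was read at plateau. Single test concentration 10 µM.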

[2] = target: High affinity nerve growth factor receptor (Homo sapiens, UniProt P04629); assay: Inhibition of human NTRK1 (G475 to G790 residues) expressed in mammalian expression system by KINOMEScan assay
[3] = Growth inhibition of human HL60 cells at 4 uM relative to control; assay type: functional; conditions: HL-60, read-out: GI
[4] = Antiproliferative activity against human KG1 cells after 48 hrs by CellTiter-Glo assay; assay type: functional, cell-based; conditions: KG-1, 48 h
[5] = Antiproliferative activity against human MOLM14 cells harboring FLT3-ITD mutant after 48 hrs by CellTiter-Glo assay; assay type: functional, cell-based; conditions: MOLM-14, 48 h
[6] = target: T1, Tyrosine-protein kinase JAK2 (Homo sapiens, UniProt O60674); assay: Inhibition of JAK2 in IL-6-stimulated human KMS-12-BM cells assessed as suppression of STAT3 phosphorylation at TY705 residue at 1.5 uM pretreated for 3 hrs followed by IL-6 stimulation by immunoblot method
Outline: (§1)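 Cells (at least 3x10^6 per condition; KMS-12-BM or MOLM-14) pretreated with compound for 3 h, then stimulated with IL-6 10 ng/mL for 15 min. Cells lysed, equal protein run on SDS-PAGE and transferred to PVDF. Immunoblotted for p-STAT3 (Tyr705), with membranes re-probed for total STAT3. Reference JAK2 inhibitor control at 2 µM (KMS-12-BM) or 0.1 µM (MOLM-14).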

[7] = target: T1, Tyrosine-protein kinase JAK2; assay: Inhibition of JAK2 in IL-6-stimulated human MOLM14 cells assessed as suppression of STAT3 phosphorylation at TY705 residue at 1.5 uM pretreated for 3 hrs followed by IL-6 stimulation by immunoblot method; assay type: cell-based; conditions: MOLM-14; outline: as §1
[8] = target: T2, Protein deacetylase HDAC6 (Homo sapiens) (UniProt Q9UBN7); assay: Inhibition of HDAC6 in HEL 92.1.7 cells harboring JAK2 V617F mutant assessed as increase in acetylated tubulin level at 0.1 uM after 1 hr by immunoblot method; assay type: cell-based
T2 sequence (whole entry): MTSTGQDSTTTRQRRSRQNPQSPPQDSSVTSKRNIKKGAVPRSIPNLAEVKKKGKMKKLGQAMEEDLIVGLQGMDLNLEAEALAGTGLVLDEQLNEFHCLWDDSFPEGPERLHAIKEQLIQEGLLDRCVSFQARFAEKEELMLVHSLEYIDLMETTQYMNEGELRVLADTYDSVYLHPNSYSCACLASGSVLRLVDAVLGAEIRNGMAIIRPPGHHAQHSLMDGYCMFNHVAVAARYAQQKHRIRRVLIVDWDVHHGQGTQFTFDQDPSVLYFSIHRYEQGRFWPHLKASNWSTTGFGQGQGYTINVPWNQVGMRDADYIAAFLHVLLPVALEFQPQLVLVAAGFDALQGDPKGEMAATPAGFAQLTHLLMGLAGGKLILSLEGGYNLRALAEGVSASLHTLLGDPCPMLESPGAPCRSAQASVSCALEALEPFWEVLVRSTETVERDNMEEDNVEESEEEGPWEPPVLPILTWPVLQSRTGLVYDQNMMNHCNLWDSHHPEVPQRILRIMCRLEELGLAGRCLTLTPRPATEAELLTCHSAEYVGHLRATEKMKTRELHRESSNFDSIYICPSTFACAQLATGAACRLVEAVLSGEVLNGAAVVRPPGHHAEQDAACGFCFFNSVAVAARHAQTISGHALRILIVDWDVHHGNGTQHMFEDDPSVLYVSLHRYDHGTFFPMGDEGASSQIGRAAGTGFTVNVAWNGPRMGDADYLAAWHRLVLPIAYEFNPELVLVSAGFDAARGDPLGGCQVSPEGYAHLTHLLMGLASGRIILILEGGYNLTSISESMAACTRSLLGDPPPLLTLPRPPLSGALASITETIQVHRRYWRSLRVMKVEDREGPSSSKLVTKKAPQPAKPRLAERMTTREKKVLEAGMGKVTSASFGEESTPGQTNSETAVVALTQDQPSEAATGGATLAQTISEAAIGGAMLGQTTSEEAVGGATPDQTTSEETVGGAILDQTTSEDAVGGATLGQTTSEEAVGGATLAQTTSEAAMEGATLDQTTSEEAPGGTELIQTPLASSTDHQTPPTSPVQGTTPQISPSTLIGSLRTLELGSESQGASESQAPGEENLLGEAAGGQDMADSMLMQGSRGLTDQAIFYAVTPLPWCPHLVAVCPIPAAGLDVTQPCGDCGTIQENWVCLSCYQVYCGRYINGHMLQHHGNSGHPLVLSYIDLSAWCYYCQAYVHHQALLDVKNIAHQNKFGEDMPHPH
Outline: (§2)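 HEL92.1.7 cells seeded at 5x10^5/mL and treated 1 h at 0, 0.1, 0.5 and 1 μM. Lysed in RIPA with phosphatase/protease inhibitors, run on 10% SDS-PAGE and blotted to PVDF. Probed for acetyl-tubulin, acetyl-H3 (Lys9/Lys14), p-JAK2 (Y1007/1008) and p-STAT5 (Tyr694); membranes re-probed for tubulin, H3, JAK2 and STAT5. Quantified by densitometry.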

MOLM-14 [9] = assay: Induction of apoptosis in human MOLM14 cells assessed as necrotic cells at 1.5 uM after 48 hrs by Annexin-V FITC/propidium iodide staining based flow cytometry (reference value: 0.1%); assay type: functional
MOLM-14 [10] = assay: Induction of apoptosis in human MOLM14 cells assessed as early apoptotic cells at 3 uM after 48 hrs by Annexin-V FITC/propidium iodide staining based flow cytometry (reference value: 3.6 to 3.7%); assay type: functional
Outline: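 MOLM-14 cells treated 48 h at the stated concentrations; doxorubicin as positive control. Stained with Annexin V-FITC and propidium iodide and analysed by flow cytometry (at least 10,000 events). Gated quadrants: Annexin V−/PI− viable, Annexin V+/PI− early apoptotic, Annexin V+/PI+ late apoptotic.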

[11] = test system: Tyrosine-protein kinase JAK2 (Homo sapiens), O60674 [V617F]; assay: Induction of JAK2 V617F mutant phosphorylation at Y1007/8 residues in HEL 92.1.7 cells at 0.1 to 1 uM after 1 hr by immunoblot method; assay type: cell-based; outline: as §2
Tyrosine-protein kinase JAK2 (Homo sapiens), O60674 [V617F], sequence (O60674 whole entry V617F): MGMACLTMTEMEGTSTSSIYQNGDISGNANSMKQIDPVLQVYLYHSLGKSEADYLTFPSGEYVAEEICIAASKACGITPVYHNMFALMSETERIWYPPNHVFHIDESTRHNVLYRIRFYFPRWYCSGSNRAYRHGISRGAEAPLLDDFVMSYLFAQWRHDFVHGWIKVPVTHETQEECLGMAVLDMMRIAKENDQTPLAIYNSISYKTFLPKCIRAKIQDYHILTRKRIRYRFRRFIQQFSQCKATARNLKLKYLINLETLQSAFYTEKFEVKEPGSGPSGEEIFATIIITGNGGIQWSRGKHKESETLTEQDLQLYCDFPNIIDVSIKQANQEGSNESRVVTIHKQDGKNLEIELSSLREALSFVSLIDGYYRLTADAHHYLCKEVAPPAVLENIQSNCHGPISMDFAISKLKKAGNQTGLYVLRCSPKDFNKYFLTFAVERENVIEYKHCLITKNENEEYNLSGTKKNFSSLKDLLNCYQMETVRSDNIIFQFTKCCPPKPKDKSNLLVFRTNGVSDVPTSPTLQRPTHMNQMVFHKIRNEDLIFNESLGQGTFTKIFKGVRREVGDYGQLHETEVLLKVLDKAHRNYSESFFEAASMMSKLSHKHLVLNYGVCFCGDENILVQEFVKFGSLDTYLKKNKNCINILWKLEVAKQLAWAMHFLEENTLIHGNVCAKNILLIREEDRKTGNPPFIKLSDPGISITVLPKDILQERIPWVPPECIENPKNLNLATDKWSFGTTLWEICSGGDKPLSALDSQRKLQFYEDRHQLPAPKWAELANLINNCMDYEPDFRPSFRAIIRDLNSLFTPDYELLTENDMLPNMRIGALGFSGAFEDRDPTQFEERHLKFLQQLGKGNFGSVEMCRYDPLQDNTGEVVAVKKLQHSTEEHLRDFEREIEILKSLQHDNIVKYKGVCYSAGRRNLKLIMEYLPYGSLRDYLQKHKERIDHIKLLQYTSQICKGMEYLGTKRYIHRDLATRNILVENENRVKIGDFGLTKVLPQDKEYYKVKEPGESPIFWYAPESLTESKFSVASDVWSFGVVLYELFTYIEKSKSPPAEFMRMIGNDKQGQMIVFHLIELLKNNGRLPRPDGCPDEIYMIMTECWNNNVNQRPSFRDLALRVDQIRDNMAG

T1 sequence (O60674 whole entry): as the sequence (O60674 whole entry V617F) above, with F617V counted along it
High affinity nerve growth factor receptor, sequence (P04629 whole entry, the tested form may be a part): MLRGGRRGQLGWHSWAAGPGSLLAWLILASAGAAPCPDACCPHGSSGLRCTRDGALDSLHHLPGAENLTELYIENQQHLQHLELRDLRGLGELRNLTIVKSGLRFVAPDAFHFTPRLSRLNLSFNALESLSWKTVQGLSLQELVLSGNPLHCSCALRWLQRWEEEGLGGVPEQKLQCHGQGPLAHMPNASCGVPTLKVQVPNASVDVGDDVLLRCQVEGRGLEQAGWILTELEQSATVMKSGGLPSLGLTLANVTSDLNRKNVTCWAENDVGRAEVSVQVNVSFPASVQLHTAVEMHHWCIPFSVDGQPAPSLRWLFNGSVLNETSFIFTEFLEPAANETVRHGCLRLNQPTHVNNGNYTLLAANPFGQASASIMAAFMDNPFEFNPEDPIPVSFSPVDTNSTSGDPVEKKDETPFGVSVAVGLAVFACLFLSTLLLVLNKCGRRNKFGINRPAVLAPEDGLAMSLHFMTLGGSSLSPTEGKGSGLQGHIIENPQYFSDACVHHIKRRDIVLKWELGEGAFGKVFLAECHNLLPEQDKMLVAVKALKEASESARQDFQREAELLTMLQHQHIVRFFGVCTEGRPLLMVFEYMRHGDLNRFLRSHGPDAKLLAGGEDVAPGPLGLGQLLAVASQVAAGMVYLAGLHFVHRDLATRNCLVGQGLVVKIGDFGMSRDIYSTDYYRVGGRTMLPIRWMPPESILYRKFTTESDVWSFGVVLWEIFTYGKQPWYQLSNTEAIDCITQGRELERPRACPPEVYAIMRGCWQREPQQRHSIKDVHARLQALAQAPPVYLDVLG
Histone deacetylase 4 (Homo sapiens), sequence (P56524 whole entry, the tested form may be a part): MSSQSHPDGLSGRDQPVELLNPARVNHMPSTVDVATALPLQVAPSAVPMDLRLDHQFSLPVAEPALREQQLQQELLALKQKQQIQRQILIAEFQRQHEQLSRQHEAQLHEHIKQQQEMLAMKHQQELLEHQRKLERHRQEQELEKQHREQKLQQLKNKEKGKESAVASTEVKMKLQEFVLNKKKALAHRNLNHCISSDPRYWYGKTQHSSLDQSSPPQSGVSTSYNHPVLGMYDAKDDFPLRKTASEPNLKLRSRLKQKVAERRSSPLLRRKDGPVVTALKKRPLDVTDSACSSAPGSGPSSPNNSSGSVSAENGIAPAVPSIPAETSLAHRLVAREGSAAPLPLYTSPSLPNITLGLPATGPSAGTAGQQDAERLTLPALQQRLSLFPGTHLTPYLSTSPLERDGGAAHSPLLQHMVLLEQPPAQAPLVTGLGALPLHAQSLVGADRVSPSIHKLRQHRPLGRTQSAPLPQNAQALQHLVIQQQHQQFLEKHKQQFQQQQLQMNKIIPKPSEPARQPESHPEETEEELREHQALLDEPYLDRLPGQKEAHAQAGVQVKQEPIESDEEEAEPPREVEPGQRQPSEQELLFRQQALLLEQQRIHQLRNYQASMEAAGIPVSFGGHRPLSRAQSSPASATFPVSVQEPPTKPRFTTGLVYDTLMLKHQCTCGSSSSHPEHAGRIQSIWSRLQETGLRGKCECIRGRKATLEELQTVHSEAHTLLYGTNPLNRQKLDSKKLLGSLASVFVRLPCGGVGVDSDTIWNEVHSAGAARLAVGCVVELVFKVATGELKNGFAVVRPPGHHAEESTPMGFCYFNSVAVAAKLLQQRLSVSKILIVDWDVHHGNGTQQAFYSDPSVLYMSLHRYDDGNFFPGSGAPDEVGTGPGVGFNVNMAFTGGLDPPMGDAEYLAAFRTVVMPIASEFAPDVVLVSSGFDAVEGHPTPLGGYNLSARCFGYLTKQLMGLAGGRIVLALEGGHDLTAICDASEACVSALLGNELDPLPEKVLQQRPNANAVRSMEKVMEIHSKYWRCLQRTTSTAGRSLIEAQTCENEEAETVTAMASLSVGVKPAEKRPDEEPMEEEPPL

O=C(CCCCCCOc1ccc2cc1COC/C=C/COCc1cccc(c1)-c1ccnc(n1)N2)NO
inhibition [1]: 8.6% | pIC50 [2]: 5.00 to 6.00 | inhibition of growth at 4 µM [3]: 47% | pIC50 [4]: 5.79 | pIC50 [5]: 5.94 | inhibition [6]: Active | inhibition [7]: Active | inhibition [8]: Active | Activity (MOLM-14 [9]): 0.3% | Activity (MOLM-14 [10]): 24.4% | Activity [11]: Active
